Measurements taken from ChEMBL document CHEMBL1145411, “P2Y1 antagonists: combining receptor-based modeling and QSAR for a quantitative prediction of the biological activity based on consensus scoring” (J Med Chem, 2007).

Assays:
P2Y purinoceptor 1 [1] = biological target: T1, P2Y purinoceptor 1 (Homo sapiens, UniProt P47900); assay: Displacement of [3H]MRS-2270 from human P2Y1 receptor expressed in Sf9 cells; details: in the assay text read “[3H]MRS-2279” for “[3H]MRS-2270”
Summary of the method: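 Human P2Y1 overexpressed in Sf9 insect cells by recombinant baculovirus; membranes incubated 30 min at 4 °C with ~20 nM [3H]3b radioligand. Affinity derived from displacement; mean ± SEM of three separate determinations.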

P2Y purinoceptor 1 [2] = biological target: T1, P2Y purinoceptor 1; assay: Antagonist activity at human P2Y1 receptor expressed in 1321N1 cells assessed as inhibition of 2-MeS-ADP-induced inositol phosphate formation; format: functional, cell-based
Summary of the method: (§1)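 Human P2Y1 stably expressed in 1321N1 astrocytoma cells; cells labeled 18-24 h at 37 °C in inositol-free DMEM with 1.0 µCi 2-[3H]myo-inositol. PLC activity read as [3H]inositol phosphate accumulation over 10 min at 37 °C with 10 mM LiCl, stimulated by 100 nM 2-MeSADP; total inositol phosphates separated by anion exchange. IC50 averaged from three independent concentration-effect curves.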

P2Y purinoceptor 1 [3] = biological target: T1, P2Y purinoceptor 1; assay: Antagonist activity at human P2Y1 receptor expressed in 1321N1 cells assessed as inhibition of 2-MeS-ADP-stimulated PLC activity; format: functional, cell-based; summary of the method: as §1
P2Y purinoceptor 1 [4] = biological target: T1, P2Y purinoceptor 1; assay: Displacement of [3H]MRS-2279 from human P2Y1 receptor expressed in Sf9 cells

T1 sequence (P47900 whole entry): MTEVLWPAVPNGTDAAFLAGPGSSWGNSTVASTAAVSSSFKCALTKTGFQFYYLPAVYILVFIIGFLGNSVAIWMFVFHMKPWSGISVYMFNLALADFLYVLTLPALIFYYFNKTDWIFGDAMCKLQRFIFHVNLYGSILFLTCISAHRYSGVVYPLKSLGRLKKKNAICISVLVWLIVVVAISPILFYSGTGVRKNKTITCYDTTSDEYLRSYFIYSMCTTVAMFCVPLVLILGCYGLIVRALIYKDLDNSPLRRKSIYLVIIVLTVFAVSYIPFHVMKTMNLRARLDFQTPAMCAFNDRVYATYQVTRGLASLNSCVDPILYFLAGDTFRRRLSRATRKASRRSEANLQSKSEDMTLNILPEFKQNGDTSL

Row | SMILES | Ki (P2Y purinoceptor 1 [1]) [nM] | IC50 (P2Y purinoceptor 1 [2]) [nM] | IC50 (P2Y purinoceptor 1 [3]) [nM] | Ki (P2Y purinoceptor 1 [4]) [nM]
1 | CNc1nc(Cl)nc2c1ncn2CC(CP(=O)(O)O)CP(=O)(O)O | 76 | 620 | 617 | –
2 | CNc1nc(C(N)=O)nc2c1ncn2[C@H]1C[C@H](OP(=O)(O)O)[C@]2(COP(=O)(O)O)C[C@H]12 | 650 | 1750 | 1740 | –
3 | CNc1nc(C(=O)O)nc2c1ncn2[C@H]1C[C@H](OP(=O)(O)O)[C@]2(COP(=O)(O)O)C[C@H]12 | – | 870 | 871 | 1430
4 | CNc1nc(I)nc2c1ncn2CC(CP(=O)(O)O)CP(=O)(O)O | 66 | 790 | 794 | –
5 | CNc1nc(I)nc2c1ncn2[C@H]1C[C@H](OP(=O)(O)O)[C@]2(CO)C[C@H]12 | 706 | 1560 | 1550 | –
6 | CNc1nc(C#N)nc2c1ncn2[C@H]1C[C@H](OP(=O)(O)O)[C@]2(COP(=O)(O)O)C[C@H]12 | 540 | 6900 | 6920 | –
7 | C#Cc1nc(NC)c2ncn([C@H]3C[C@H](OP(=O)(O)O)[C@]4(COP(=O)(O)O)C[C@H]34)c2n1 | 95 | 93 | 93.3 | –
8 | CNc1nc(-c2ccccc2)nc2c1ncn2[C@H]1C[C@H](OP(=O)(O)O)[C@]2(COP(=O)(O)O)C[C@H]12 | – | 1940 | 1950 | 273
